# Results from different studies.
# Each line is one published result; the experiments were not run side by side.
Compound,cell line,read-out,mode,method,time,notes,IC50 [µM]
Cn1nnc2c(Cl)ncn2c1=O,D54,cell growth or viability,,resazurin,7 days,,21
Cc1ccc2nc(-c3ccc([N+](=O)[O-])cc3)n(Cc3ccccc3Cl)c2c1,human Rhabdomyosarcoma cell,cell growth or viability,,MTT,,,17.6
O=C(/C=C(/C=C/c1cccnc1)NC1CCCCC1)/C=C/c1cccnc1,CHO-K1,cell growth or viability,,MTT,72 h,,16.8
O=C(/C=C(O)/C=C/c1ccc2ccccc2n1)/C=C/c1c[nH]c2ccccc12,CHO-K1,cell growth or viability,,SRB,72 h,,43.3
CC(C)(C)Nc1c(-c2ccc([N+](=O)[O-])cc2)nc2ccccn12,Vero,cell growth or viability,,MTT,48 h,,85
O=C(/C=C(O)/C=C/c1ccncc1)/C=C/c1c[nH]c2ccccc12,CHO-K1,cell growth or viability,,MTT,72 h,,42.9
Brc1ccc(Nc2nc(NCCc3ccccc3)nc(NCCc3ccccc3)n2)cc1,SK-BR-3,cell growth or viability,,SRB,72 h,,25.3
Cc1ccc2nc(-c3ccc(Cl)cc3)n(Cc3ccccc3Cl)c2c1,human Rhabdomyosarcoma cell,cell growth or viability,,MTT,,,41
COc1ccccc1/C=C/CNCC(O)COc1ccc2c(c1)[nH]c1ccccc12 (stereo not shown),NCI-H1299,cell growth or viability,,CCK-8,72 h,,3.9
O=[N+]([O-])c1cccc(-c2nc3ccccc3[nH]2)c1,human Rhabdomyosarcoma cell,cell growth or viability,,MTT,48 h,,50.3
O=C(/C=C(O)/C=C/c1ccccn1)/C=C/c1c[nH]c2ccccc12,CHO-K1,cell growth or viability,,MTT,72 h,,22.3
Cc1ccc2nc(-c3ccc(Cl)cc3)[nH]c2c1,human Rhabdomyosarcoma cell,cell growth or viability,,MTT,48 h,,48.3
COc1ccccc1NCCCNCC(O)COc1cccc2[nH]c3ccccc3c12 (stereo not shown),NCI-H1299,cell growth or viability,,CCK-8,72 h,,8.9
Cc1ccc2nc(-c3c(F)cccc3Cl)[nH]c2c1,human Rhabdomyosarcoma cell,cell growth or viability,,MTT,48 h,,45.1
CC(C)C[C@H](NC(=O)[C@H](Cc1ccccc1)NC(=O)c1cnccn1)B(O)O,SNU-840,cell growth or viability,,ATP luminescence,,,0.0081
COc1cc(/C=C/c2cc(/C=C/c3cccnc3)[nH]n2)ccc1O,CHO-K1,cell growth or viability,,SRB,72 h,,13.6
COc1ccc(-c2nc3ccc(C)cc3[nH]2)cc1O,human Rhabdomyosarcoma cell,cell growth or viability,,MTT,48 h,,48.7
COc1cc(/C=C/c2cc(/C=C/c3ccncc3)[nH]n2)ccc1O,CHO-K1,cell growth or viability,,SRB,72 h,,41.8
Clc1ccc(-c2nc3ccccc3[nH]2)cc1,human Rhabdomyosarcoma cell,cell growth or viability,,MTT,48 h,,> 100
O=C(O)Cc1ccccc1Nc1c(Cl)cccc1Cl,RAW264.7,IL-6 release,inhibitor,,,LPS-stimulated,10.2
Cc1ccc2nc(-c3ccc4c(c3)OCO4)[nH]c2c1,human Rhabdomyosarcoma cell,cell growth or viability,,MTT,48 h,,> 100
O=C(/C=C(O)/C=C/c1cccnc1)/C=C/c1cccnc1,CHO-K1,cell growth or viability,,MTT,72 h,,7.2
COc1ccccc1CCCNCC(O)COc1cccc2[nH]c3ccccc3c12 (stereo not shown),NCI-H1299,cell growth or viability,,CCK-8,72 h,,7.2
O=C(Cn1ccnc1[N+](=O)[O-])NCc1ccccc1,RAW264.7,cell growth or viability,,MTT,,,> 240
CC(C)CNC(=C\C(=O)/C=C/c1cccnc1)/C=C/c1cccnc1,CHO-K1,cell growth or viability,,SRB,72 h,,28.6
